Experimental data published in PMC10449099 (The Journal of Pharmacology and Experimental Therapeutics, 2023).
Blank lines part the entries; values can stand above or below the compound they belong to.

Tests used:
[1] = molecular target: T1, WT hKir6.1/hSUR2B (Homo sapiens, UniProt O60706+Q15842); assay: DiBAC4; assay type: cell-based; details: WT cells
Summary of the method: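 WT hKir6.1/hSUR2B and untransfected landing-pad HEK293 cells were loaded ≥30 min with 3 μM DiBAC4(3) in 1 mM K+ buffer. […] Background-subtracted mean cell fluorescence was normalized to untreated cells, n = 4–6. K conductance was estimated with a simplified Goldman-Hodgkin-Katz equation.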

[2] = molecular target: hKir6.1/hSUR2B[R1154Q] (Homo sapiens, UniProt O60706+Q15842, R1154Q); assay: Thallium flux assay, SUR2B[R1154Q] stable cells; assay type: cell-based; details: KCOs at presumably maximal concentrations
Summary of the method: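 Doxycycline-induced stable HEK293 cells on poly-L-lysine were loaded 1 h with Fluozin-2 in HBSS. […] Ex 485/em 528 nm was read every 2 s for 2 min, with Tl+ added at 20 s. Blank-subtracted, pre-Tl-normalized traces were fit single-exponentially, giving initial rate at t=0; n = 3–4.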

[3] = molecular target: T1, WT hKir6.1/hSUR2B; assay type: cell-based; details: for activation of Tl influx by KCO: KCOs at presumably maximal concentrations
[4] = molecular target: hKir6.1[V65M]/hSUR2B (Homo sapiens, UniProt O60706+Q15842, V65M); assay: Thallium flux assay, Kir6.1[V65M] stable cells; assay type: cell-based; details: for activation of Tl influx by KCO: KCOs at presumably maximal concentrations, compared with WT
[5] = system: SUR2[A478V] mice; details: ref McClenaghan et al., 2020b; cited from earlier work
[6] = molecular target: hKir6.1[C176S]/hSUR2B (Homo sapiens, UniProt O60706+Q15842, C176S); assay: Thallium flux assay, Kir6.1[C176S] stable cells; assay type: cell-based
[7] = molecular target: hSUR2B[R1154W] (Homo sapiens, UniProt O60706+Q15842, R1154W); assay: DiBAC4; assay type: cell-based; details: basal activity without KCO
Summary of the method: (§1)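 Stable landing-pad HEK293 lines expressing hKir6.1/hSUR2B mutants were induced with doxycycline (4 μg/ml) and grown 1 day on poly-L-lysine. Cells were washed in low-K buffer (1 mM KCl, HEPES, pH 7.4), then incubated ≥30 min with 3 μM DiBAC4(3) plus blocker (glibenclamide, repaglinide or PNU37883A), without opener. Cells were segmented by red fluorescence, background-subtracted and mean-intensity averaged over duplicate images.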

[8] = molecular target: hKir6.1[A46V]/hSUR2B (Homo sapiens, UniProt O60706+Q15842, A46V); assay: Thallium flux assay, Kir6.1[A46V] stable cells; assay type: cell-based
[9] = molecular target: Kir6.1/SUR2B[R1154Q] mutant channels (Homo sapiens, UniProt O60706+Q15842, R1154Q); assay: Whole-cell patch-clamp, stably transfected R1154Q mutant channels; assay type: cell-based
[10] = system: hKir6.1 mutations, particularly V65M, C176S and E189K; assay: DiBAC4; assay type: cell-based, human; details: for sensitivity of mutation-caused hyperpolarization to reversal by inhibitor: basal activity without KCO, hKir6.1 mutations, particularly V65M, C176S, E189K
Summary of the method: as §1

[11] = system: gastric motility; details: ref York et al., 2020; cited from earlier work
[12] = molecular target: hKir6.1[D338E]/hSUR2B (Homo sapiens, UniProt O60706+Q15842, D338E); assay: Thallium flux assay, Kir6.1[D338E] stable cells; assay type: cell-based
[13] = system: hSUR2B mutations (A478V, R1154Q, indel1055); assay: DiBAC4; assay type: cell-based, human; details: for reversal of mutation-caused hyperpolarization by inhibitor: basal activity without KCO, hSUR2B A478V, R1154Q, indel1055
Summary of the method: as §1

[14] = molecular target: hKir6.1[E189K]/hSUR2B (Homo sapiens, UniProt O60706+Q15842, E189K); assay: Thallium flux assay, Kir6.1[E189K] stable cells; assay type: cell-based
[15] = molecular target: hKir6.1[A46V] (Homo sapiens, UniProt O60706+Q15842, A46V); assay: DiBAC4; assay type: cell-based; details: basal activity without KCO
Summary of the method: as §1

[16] = system: hKir6.1/hSUR2B with hSUR2B mutations (A478V, indel1055, R1154Q, R1154W); assay: Thallium flux assay, all cell lines with hSUR2B mutations; assay type: cell-based, human; details: all hSUR2B mutant cell lines
Summary of the method: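 Doxycycline-induced stable hKir6.1/hSUR2B-mutant HEK293 cells on poly-L-lysine were loaded 1 h with Fluozin-2 in HBSS. […] Ex 485/em 528 nm was read every 2 s for 2 min, with Tl+ added at 20 s. Blank-subtracted traces normalized to pre-Tl fluorescence were fit with a single exponential; initial rate was the derivative at t=0.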

[17] = molecular target: WT Kir6.1/SUR2B channels (Homo sapiens, UniProt O60706+Q15842); assay: Whole-cell patch-clamp, stably transfected WT channels; assay type: cell-based; details: Vm -60 mV
[18] = molecular target: Kir6.1[D338E] (Homo sapiens, UniProt O60706+Q15842, D338E); assay: DiBAC4; assay type: cell-based; details: basal activity without KCO; printed hKir6.1[G338E]
[19] = system: cardiac function; details: ref Humphrey et al., 1996; cited from earlier work
[20] = most SUR2B CS mutations, basal activity

T1 sequence (Q15842 whole entry): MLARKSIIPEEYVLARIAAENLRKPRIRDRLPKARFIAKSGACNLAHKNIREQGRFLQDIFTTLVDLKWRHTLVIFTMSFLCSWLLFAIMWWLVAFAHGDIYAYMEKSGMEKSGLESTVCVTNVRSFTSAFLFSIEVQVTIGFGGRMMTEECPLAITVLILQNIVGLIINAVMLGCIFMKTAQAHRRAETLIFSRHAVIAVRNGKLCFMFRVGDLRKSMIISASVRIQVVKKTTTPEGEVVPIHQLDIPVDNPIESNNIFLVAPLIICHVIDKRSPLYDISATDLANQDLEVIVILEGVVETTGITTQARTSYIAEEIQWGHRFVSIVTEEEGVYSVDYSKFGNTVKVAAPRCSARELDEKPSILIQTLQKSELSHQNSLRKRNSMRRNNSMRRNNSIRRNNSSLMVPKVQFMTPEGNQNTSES
T1 sequence (O60706 1-1549 isoform O60706-2): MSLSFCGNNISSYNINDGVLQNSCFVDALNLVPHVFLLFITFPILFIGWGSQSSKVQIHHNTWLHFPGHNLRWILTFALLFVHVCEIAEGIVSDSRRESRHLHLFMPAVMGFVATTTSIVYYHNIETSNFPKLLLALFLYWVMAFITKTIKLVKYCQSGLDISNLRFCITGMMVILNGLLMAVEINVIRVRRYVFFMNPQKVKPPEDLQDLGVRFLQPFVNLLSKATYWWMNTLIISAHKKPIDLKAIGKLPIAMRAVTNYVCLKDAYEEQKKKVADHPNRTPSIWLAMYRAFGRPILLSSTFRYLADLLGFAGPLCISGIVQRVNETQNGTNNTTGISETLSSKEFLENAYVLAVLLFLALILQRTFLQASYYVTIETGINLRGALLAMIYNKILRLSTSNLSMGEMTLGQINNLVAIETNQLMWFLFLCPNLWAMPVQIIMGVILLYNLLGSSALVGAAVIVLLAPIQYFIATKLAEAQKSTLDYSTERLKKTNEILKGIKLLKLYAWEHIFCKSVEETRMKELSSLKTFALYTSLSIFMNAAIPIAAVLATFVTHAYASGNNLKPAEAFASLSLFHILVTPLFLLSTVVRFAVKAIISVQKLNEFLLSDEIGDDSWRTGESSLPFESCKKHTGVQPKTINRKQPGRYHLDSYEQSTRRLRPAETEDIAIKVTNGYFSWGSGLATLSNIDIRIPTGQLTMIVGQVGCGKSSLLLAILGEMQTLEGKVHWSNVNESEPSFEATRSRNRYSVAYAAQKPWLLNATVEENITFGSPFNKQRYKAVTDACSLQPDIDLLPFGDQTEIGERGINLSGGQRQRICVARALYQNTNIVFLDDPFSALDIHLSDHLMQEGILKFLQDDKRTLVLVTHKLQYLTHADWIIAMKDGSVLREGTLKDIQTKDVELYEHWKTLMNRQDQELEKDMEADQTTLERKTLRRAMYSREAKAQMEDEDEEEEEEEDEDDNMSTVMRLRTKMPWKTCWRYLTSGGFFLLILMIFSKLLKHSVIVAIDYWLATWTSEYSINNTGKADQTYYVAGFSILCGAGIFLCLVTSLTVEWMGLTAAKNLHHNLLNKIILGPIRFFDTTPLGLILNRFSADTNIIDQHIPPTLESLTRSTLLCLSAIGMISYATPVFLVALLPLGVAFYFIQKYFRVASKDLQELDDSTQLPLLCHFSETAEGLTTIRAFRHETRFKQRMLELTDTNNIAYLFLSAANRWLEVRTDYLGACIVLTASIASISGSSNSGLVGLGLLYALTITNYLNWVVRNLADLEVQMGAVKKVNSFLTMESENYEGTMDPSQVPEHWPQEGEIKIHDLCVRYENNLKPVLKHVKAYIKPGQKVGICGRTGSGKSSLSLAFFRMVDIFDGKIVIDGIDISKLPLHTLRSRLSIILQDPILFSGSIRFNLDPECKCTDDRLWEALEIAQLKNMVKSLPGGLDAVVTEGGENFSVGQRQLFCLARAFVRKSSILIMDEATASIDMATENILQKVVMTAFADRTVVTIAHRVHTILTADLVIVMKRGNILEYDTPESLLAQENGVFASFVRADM
Chain of hKir6.1/hSUR2B[R1154Q] (Q15842 whole entry): as the sequence (Q15842 whole entry) above
Chain of hKir6.1/hSUR2B[R1154Q] (O60706 1-1549 isoform O60706-2 R1154Q): as the sequence (O60706 1-1549 isoform O60706-2) above, with R1154Q counted along it
Chain of hKir6.1[E189K]/hSUR2B (Q15842 whole entry E189K): as the sequence (Q15842 whole entry) above, with E189K counted along it
Chain of hKir6.1[E189K]/hSUR2B (O60706 1-1549 isoform O60706-2, stated change not applied): as the sequence (O60706 1-1549 isoform O60706-2) above
Chain of hKir6.1[C176S]/hSUR2B (Q15842 whole entry C176S): as the sequence (Q15842 whole entry) above, with C176S counted along it
Chain of hKir6.1[C176S]/hSUR2B (O60706 1-1549 isoform O60706-2, stated change not applied): as the sequence (O60706 1-1549 isoform O60706-2) above
Chain of hKir6.1[D338E]/hSUR2B (Q15842 whole entry D338E): as the sequence (Q15842 whole entry) above, with D338E counted along it
Chain of hKir6.1[D338E]/hSUR2B (O60706 1-1549 isoform O60706-2, stated change not applied): as the sequence (O60706 1-1549 isoform O60706-2) above
Chain of hKir6.1[A46V] (Q15842 whole entry A46V): as the sequence (Q15842 whole entry) above, with A46V counted along it
Chain of hKir6.1[A46V] (O60706 1-1549 isoform O60706-2, stated change not applied): as the sequence (O60706 1-1549 isoform O60706-2) above
Chain of hKir6.1[V65M]/hSUR2B (Q15842 whole entry V65M): as the sequence (Q15842 whole entry) above, with V65M counted along it
Chain of hKir6.1[V65M]/hSUR2B (O60706 1-1549 isoform O60706-2, stated change not applied): as the sequence (O60706 1-1549 isoform O60706-2) above
Chain of Kir6.1/SUR2B[R1154Q] mutant channels (Q15842 whole entry): as the sequence (Q15842 whole entry) above
Chain of Kir6.1/SUR2B[R1154Q] mutant channels (O60706 1-1549 isoform O60706-2 R1154Q): as the sequence (O60706 1-1549 isoform O60706-2) above, with R1154Q counted along it
Chain of hKir6.1[A46V]/hSUR2B (Q15842 whole entry A46V): as the sequence (Q15842 whole entry) above, with A46V counted along it
Chain of hKir6.1[A46V]/hSUR2B (O60706 1-1549 isoform O60706-2, stated change not applied): as the sequence (O60706 1-1549 isoform O60706-2) above
Chain of hSUR2B[R1154W] (Q15842 whole entry): as the sequence (Q15842 whole entry) above
Chain of hSUR2B[R1154W] (O60706 1-1549 isoform O60706-2 R1154W): as the sequence (O60706 1-1549 isoform O60706-2) above, with R1154W counted along it
Chain of WT Kir6.1/SUR2B channels (Q15842 whole entry): as the sequence (Q15842 whole entry) above
Chain of WT Kir6.1/SUR2B channels (O60706 1-1549 isoform O60706-2): as the sequence (O60706 1-1549 isoform O60706-2) above
Chain of Kir6.1[D338E] (Q15842 whole entry D338E): as the sequence (Q15842 whole entry) above, with D338E counted along it
Chain of Kir6.1[D338E] (O60706 1-1549 isoform O60706-2, stated change not applied): as the sequence (O60706 1-1549 isoform O60706-2) above

effect of forskolin on membrane potential (DiBAC4(3)) ([1]; 10 μM forskolin): significant hyperpolarization
Tl-influx rate with forskolin ([6]; hKir6.1[C176S], 10 μM forskolin): increased
Tl influx signal with forskolin ([3]; WT, 10 μM forskolin): failed to generate measurable
Tl-influx rate with forskolin ([12]; hKir6.1[D338E], 10 μM forskolin): increased
Tl-influx rate with forskolin ([4]; hKir6.1[V65M], 10 μM forskolin): increased
Tl-influx rate with forskolin ([14]; hKir6.1[E189K], 10 μM forskolin): increased
Structure (SMILES): C=C[C@@]1(C)CC(=O)[C@]2(O)[C@@]3(C)[C@@H](O)CCC(C)(C)[C@@H]3[C@H](O)[C@H](OC(C)=O)[C@@]2(C)O1 [forskolin]
response of Tl-influx rate to forskolin ([16]; 10 μM forskolin): essentially insensitive

DiBAC4(3) signal changes at 10 μM pinacidil ([1]; 10 μM pinacidil): almost saturated
effect on membrane potential (DiBAC4(3) fluorescence) ([1]; 1 mM [K+]o): dose-dependently hyperpolarized
potency of hyperpolarization, comparison ([1]; 1 mM [K+]o): more potent than diazoxide
share of the DiBAC4(3) signal change that occurs at <3 μM pinacidil ([1]; <3 μM pinacidil, activation of <20% of maximal WT conductance): ~80%
maximum channel activity with pinacidil compared with WT ([6]; Kir6.1[C176S], Tl influx dose-response): much higher
Hill coefficient, pinacidil activation ([6]; Kir6.1[C176S], fit with eq. 3): 1.2 ± 0.1
Hill coefficient, pinacidil activation ([8]; fit with eq. 3): 1.9 ± 0.2
increase of whole-cell current by pinacidil (IPin/IBasal) ([9]; Vm -60 mV): ~10 fold
activation of Tl influx by KCO [2]: not activated
pinacidil concentration at which Tl influx activation reached maximum ([3]; WT channels): 100 µM
activation of Tl influx by KCO ([3]; WT): activated
Hill coefficient, pinacidil activation ([3]; WT, fit with eq. 3): 2.6 ± 1.0
Hill coefficient, pinacidil activation ([12]; Kir6.1[D338E], fit with eq. 3): 1.7 ± 0.1
channel activity at very high concentration of pinacidil ([4]; Kir6.1[V65M], 300 μM pinacidil): slightly decreased
Hill coefficient, pinacidil activation ([4]; Kir6.1[V65M], fit with eq. 3): 1.2 ± 0.0
activation of Tl influx by KCO ([4]; hKir6.1[V65M]): enhanced activation
Hill coefficient, pinacidil activation ([14]; Kir6.1[E189K], fit with eq. 3): 1.3 ± 0.4
increase of whole-cell current by pinacidil (IPin/IBasal) [17]: ~150 fold
Structure (SMILES): CC(N/C(=N\C#N)Nc1ccncc1)C(C)(C)C (centres unmarked) [pinacidil]
response of Tl-influx rate to pinacidil activation ([16]; pinacidil 100 μM): essentially insensitive

reversal of mutation-caused hyperpolarization by inhibitor [15]: readily reversed
Structure (SMILES): CCOc1cc(CC(=O)N[C@@H](CC(C)C)c2ccccc2N2CCCCC2)ccc1C(=O)O [repaglinide]
sensitivity of mutation-caused hyperpolarization to reversal by inhibitor [10]: very poorly sensitive
reversal of mutation-caused hyperpolarization by inhibitor [13]: readily reversed
block of basal activity compared with glibenclamide [13, 20]: more effectively

activation of Tl influx by KCO [2]: not activated
activation of Tl influx by KCO ([4]; hKir6.1[V65M]): measurable activation
Structure (SMILES): O=C(NCCO[N+](=O)[O-])c1cccnc1 [nicorandil]
activation of Tl influx by KCO ([3]; WT): only activated by pinacidil and cromakalim

More lines, now with the values behind:

Structure (SMILES): CC1=NS(=O)(=O)c2cc(Cl)ccc2N1 [diazoxide]
concentrations generating clear KATP-dependent hyperpolarization signals ([1]; 1 mM [K+]o): above 1 μM
effect on membrane potential (DiBAC4(3) fluorescence) ([1]; 1 mM [K+]o): dose-dependently hyperpolarized
activation of Tl influx by KCO [2]: not activated
activation of Tl influx by KCO ([3]; WT): no effect
activation of Tl influx by KCO ([4]; hKir6.1[V65M]): measurable activation

Structure (SMILES): COc1ccc(Cl)cc1C(=O)NCCc1ccc(S(=O)(=O)NC(=O)NC2CCCCC2)cc1 [glibenclamide]
effect on CS-associated cardiovascular abnormalities [5]: reversed CS-associated cardiovascular abnormalities
Hill coefficient, glibenclamide inhibition ([6]; Kir6.1[C176S], 100 μM pinacidil, fit with eq. 4): 1.1 ± 0.5
sensitivity of mutation-caused hyperpolarization to reversal by inhibitor [7]: uniquely insensitive
Hill coefficient, glibenclamide inhibition ([8]; 100 μM pinacidil, fit with eq. 4): 1.9 ± 0.3
glibenclamide sensitivity (IPin+Glib/IPin) compared with WT ([9]; pinacidil-activated current): markedly reduced
sensitivity of mutation-caused hyperpolarization to reversal by inhibitor [10]: very poorly sensitive
effect on gastric motility [11]: restored gastric motility
Hill coefficient, glibenclamide inhibition ([3]; WT, 100 μM pinacidil, fit with eq. 4): 2.9 ± 6.0
Hill coefficient, glibenclamide inhibition ([12]; Kir6.1[D338E], 100 μM pinacidil, fit with eq. 4): 1.5 ± 0.4
Hill coefficient, glibenclamide inhibition ([4]; Kir6.1[V65M], 100 μM pinacidil, fit with eq. 4): 1.8 ± 0.8
reversal of mutation-caused hyperpolarization by inhibitor [13]: readily reversed
glibenclamide concentration that effectively blocked basal activity [13, 20]: 100 to 300 nM
glibenclamide concentration that markedly inhibited ([13]; most SUR2 CS mutations): < 100 nM
Hill coefficient, glibenclamide inhibition ([14]; Kir6.1[E189K], 100 μM pinacidil, fit with eq. 4): 1.0 ± 0.2
reversal of mutation-caused hyperpolarization by inhibitor [15]: readily reversed

Structure (SMILES): CC1(C)Oc2ccc(C#N)cc2C(N2CCCC2=O)C1O (centres unmarked) [cromakalim]
activation of Tl influx by KCO [2]: not activated
activation of Tl influx by KCO ([3]; WT): activated
activation of Tl influx by KCO ([4]; hKir6.1[V65M]): enhanced activation

Structure (SMILES): C1CCC(N=C(NC23CC4CC(CC(C4)C2)C3)N2CCOCC2)CC1.Cl [PNU37883A]
inhibition of basal Kir6.1 mutation activities, comparison ([10]; at saturating doses): more effective than glibenclamide or repaglinide
sensitivity of mutation-caused hyperpolarization to reversal by inhibitor [10]: very poorly sensitive
sensitivity of mutation-caused hyperpolarization to reversal by inhibitor [18]: uniquely insensitive
reversal of mutation-caused hyperpolarization by inhibitor [13]: readily reversed
effects on cardiac function [19]: Fatal effects
reversal of mutation-caused hyperpolarization by inhibitor [15]: readily reversed
